Converted amounts (≈) assume the structure as drawn.
Tests used:
Assay type in all cases: functional
[1] = system: Escherichia coli; test: Antimicrobial activity against Escherichia coli at 50 ug/ml by agar plate diffusion technique; conditions: read-out: IZ
Summary of the method: (§1)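 Agar plate diffusion against E. coli, P. aeruginosa, S. aureus and B. subtilis, with compounds at 25, 50 and 100 µg/mL. Streptomycin as standard.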

[2] = system: Escherichia coli; test: Antimicrobial activity against Escherichia coli at 100 ug/ml by agar plate diffusion technique; conditions: read-out: IZ; summary of the method: as §1
[3] = system: Aspergillus niger; test: Antimicrobial activity against Aspergillus niger at 100 ug/ml by paper disc method; conditions: read-out: IZ
Summary of the method: (§2)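 Paper disc method against A. niger and C. albicans, with compounds at 25, 50 and 100 µg/mL. Amphotericin-B as standard.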

[4] = system: Escherichia coli; test: Antimicrobial activity against Escherichia coli at 25 ug/ml by agar plate diffusion technique; conditions: read-out: IZ; summary of the method: as §1
[5] = system: Metaphire posthuma; test: Anthelmintic activity against Pheretima posthuma assessed as time taken for complete parasite paralysis at 0.2% w/v
Summary of the method: (§3)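 Earthworms (Pheretima posthuma) exposed to test solutions at 0.1, 0.2 and 0.5% w/v; time in minutes to complete paralysis (worms motionless) recorded. Albendazole as standard. Mean of three determinations ± S.D.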

[6] = system: Pseudomonas aeruginosa; test: Antimicrobial activity against Pseudomonas aeruginosa at 100 ug/ml by agar plate diffusion technique; conditions: read-out: IZ; summary of the method: as §1
[7] = Antioxidant activity assessed as potassium ferricyanide ion reducing power after 20 mins
Summary of the method: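 Oyaizu method. Samples or ascorbic acid in DMF (12.5–100 µg/mL) mixed with 0.2 M phosphate buffer pH 6.6 and 1% potassium ferricyanide, 20 min at 50 °C. 10% TCA added, centrifuged. Supernatant mixed with water and 0.1% FeCl3, read at 700 nm. % = [(Vt/Vc) − 1] × 100. IC50 derived.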

[8] = system: Pseudomonas aeruginosa; test: Antimicrobial activity against Pseudomonas aeruginosa at 50 ug/ml by agar plate diffusion technique; conditions: read-out: IZ; summary of the method: as §1
[9] = Antioxidant activity assessed as hydrogen peroxide scavenging activity after 10 mins
Summary of the method: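 H2O2 (20 mM) in PBS pH 7.4. 1 mL of sample or ascorbic acid in methanol (12.5–100 µg/mL) added to 2 mL H2O2 solution. A230 read after 10 min. % inhibition = [1 − (Vt/Vc)] × 100. Triplicate, averaged. IC50 derived from % inhibition across concentrations.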

[10] = system: Pseudomonas aeruginosa; test: Antimicrobial activity against Pseudomonas aeruginosa at 25 ug/ml by agar plate diffusion technique; conditions: read-out: IZ; summary of the method: as §1
[11] = system: Bacillus subtilis; test: Antimicrobial activity against Bacillus subtilis at 25 ug/ml by agar plate diffusion technique; conditions: read-out: IZ; summary of the method: as §1
[12] = system: Candida albicans; test: Antimicrobial activity against Candida albicans at 50 ug/ml by paper disc method; conditions: read-out: IZ; summary of the method: as §2
[13] = system: Staphylococcus aureus; test: Antimicrobial activity against Staphylococcus aureus at 100 ug/ml by agar plate diffusion technique; conditions: read-out: IZ; summary of the method: as §1
[14] = system: Bacillus subtilis; test: Antimicrobial activity against Bacillus subtilis at 100 ug/ml by agar plate diffusion technique; conditions: read-out: IZ; summary of the method: as §1
[15] = system: Metaphire posthuma; test: Anthelmintic activity against Pheretima posthuma assessed as time taken for parasite death at 0.1% w/v
Summary of the method: (§4)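 Earthworms (Pheretima posthuma, spelled Perituma posthuma in text) exposed to test compounds at 0.1, 0.2 and 0.5% w/v. Albendazole served as standard, with an untreated control. Paralysis was recorded as the time until worms became motionless, then time to death was recorded, in minutes. Each value is the mean of three determinations with S.D.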

[16] = Antioxidant activity assessed as nitric oxide radical scavenging activity after 150 mins
Summary of the method: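 10 mM sodium nitroprusside (4 mL), PBS pH 7.4 (1 mL) and sample or ascorbic acid in DMSO (1 mL, 12.5–100 µg/mL), incubated 150 min at 25 °C. Nitrite detected with sulphanilic acid (5 min) then naphthylethylenediamine (30 min, diffused light). Read at […]. Triplicate. % inhibition = [1 − (Vt/Vc)] × 100. IC50 derived from it.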

[17] = system: Staphylococcus aureus; test: Antimicrobial activity against Staphylococcus aureus at 50 ug/ml by agar plate diffusion technique; conditions: read-out: IZ; summary of the method: as §1
[18] = system: Aspergillus niger; test: Antimicrobial activity against Aspergillus niger at 25 ug/ml by paper disc method; conditions: read-out: IZ; summary of the method: as §2
[19] = system: Candida albicans; test: Antimicrobial activity against Candida albicans at 25 ug/ml by paper disc method; conditions: read-out: IZ; summary of the method: as §2
[20] = system: Metaphire posthuma; test: Anthelmintic activity against Pheretima posthuma assessed as time taken for complete parasite paralysis at 0.5% w/v; summary of the method: as §3
[21] = Antiinflammatory activity assessed as inhibition of albumin denaturation at 100 ug/ml by UV-visible spectrophotometry
Summary of the method: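 Compounds dissolved in minimal DMF, diluted in PBS pH 7.4 (final DMF <2.5%). 1 mL test solution (100 µg/mL) plus 1 mL 1% albumin in PBS, 15 min at 27 ± 1 °C, then heated 10 min at 60 ± 1 °C. After cooling, turbidity read at 660 nm. % inhibition = [(Vt/Vc) − 1] × 100 against a no-drug control. Triplicate, averaged. Diclofenac standard.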

[22] = Antioxidant activity assessed as inhibition of lipid peroxidation using egg lecithin liposomes incubated for 1 hr
Summary of the method: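 Egg lecithin (3 mg/mL, phosphate buffer pH 7.4) sonicated 10 min to form liposomes. Sample or ascorbic acid (12.5–100 µg/mL) added. Peroxidation induced with FeCl3 and L-ascorbic acid, 1 h at 37 °C. Stopped with HCl/TCA/TBA/BHA, boiled 15 min, centrifuged, supernatant read at 532 nm. Triplicate. % inhibition vs control. IC50 derived.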

[23] = system: Aspergillus niger; test: Antimicrobial activity against Aspergillus niger at 50 ug/ml by paper disc method; conditions: read-out: IZ; summary of the method: as §2
[24] = system: Bacillus subtilis; test: Antimicrobial activity against Bacillus subtilis at 50 ug/ml by agar plate diffusion technique; conditions: read-out: IZ; summary of the method: as §1
[25] = system: Candida albicans; test: Antimicrobial activity against Candida albicans at 100 ug/ml by paper disc method; conditions: read-out: IZ; summary of the method: as §2
[26] = system: Metaphire posthuma; test: Anthelmintic activity against Pheretima posthuma assessed as time taken for parasite death at 0.5% w/v; summary of the method: as §4
[27] = system: Metaphire posthuma; test: Anthelmintic activity against Pheretima posthuma assessed as time taken for parasite death at 0.2% w/v; summary of the method: as §4
[28] = system: Staphylococcus aureus; test: Antimicrobial activity against Staphylococcus aureus at 25 ug/ml by agar plate diffusion technique; conditions: read-out: IZ; summary of the method: as §1
[29] = system: Metaphire posthuma; test: Anthelmintic activity against Pheretima posthuma assessed as time taken for complete parasite paralysis at 0.1% w/v; summary of the method: as §3

| SMILES | zone of inhibition at 50 µg/mL [1] [mm] | zone of inhibition at 100 µg/mL [2] [mm] | zone of inhibition at 100 µg/mL [3] [mm] | zone of inhibition at 25 µg/mL [4] [mm] | Time [5] [min] | IC50 [7] [µg/mL] | IC50 [9] [µg/mL] | zone of inhibition at 25 µg/mL [11] [mm] | zone of inhibition at 50 µg/mL [12] [mm] | zone of inhibition at 100 µg/mL [13] [mm] | zone of inhibition at 100 µg/mL [14] [mm] | Time [15] [min] | IC50 [16] [µg/mL] | zone of inhibition at 50 µg/mL [17] [mm] | zone of inhibition at 25 µg/mL [18] [mm] | zone of inhibition at 25 µg/mL [19] [mm] | Time [20] [min] | inhibition [21] [%] | zone of inhibition at 50 µg/mL [24] [mm] | zone of inhibition at 25 µg/mL [28] [mm] | further results |
| --- | --- | --- | --- | --- | --- | --- | --- | --- | --- | --- | --- | --- | --- | --- | --- | --- | --- | --- | --- | --- | --- |
| CCOC(=O)c1cnn(-c2nc(-c3ccc(OC)cc3)c(C#N)c(=O)n2C)c1N | 14.7 | 17.4 | 20.7 | 10.5 | 49.46 | 59 (≈ 150 µM) | 74 (≈ 188 µM) | 10.2 | 12.6 | 18.6 | 18.1 | 67.41 | 79 (≈ 200 µM) | 15.1 | 11.6 | 9.62 | 45.02 | 13.6 | 14 | 10.1 | zone of inhibition at 100 µg/mL [6]: 16.1 mm; zone of inhibition at 50 µg/mL [8]: 10.2 mm; zone of inhibition at 25 µg/mL [10]: 8.21 mm; IC50 [22]: 68 µg/mL (≈ 172 µM); zone of inhibition at 50 µg/mL [23]: 13 mm; zone of inhibition at 100 µg/mL [25]: 19.8 mm; Time [26]: 57.93 min; Time [27]: 63.37 min; Time [29]: 52.09 min |
| COc1ccc(-c2nc(SC)n(C)c(=O)c2C#N)cc1 | 7.19 | 8.79 | 18 | 5.08 | 46.56 | 58 (≈ 202 µM) | 48 (≈ 167 µM) | 11.7 | 11.2 | 14.8 | 19.1 | 78.22 | 73 (≈ 254 µM) | 12.8 | 11.6 | 9.33 | 42.65 | 21.3 | 13.1 | 8.76 | zone of inhibition at 100 µg/mL [6]: 9.17 mm; zone of inhibition at 50 µg/mL [8]: 8.84 mm; zone of inhibition at 25 µg/mL [10]: 6.19 mm; IC50 [22]: 53 µg/mL (≈ 184 µM); zone of inhibition at 50 µg/mL [23]: 12 mm; zone of inhibition at 100 µg/mL [25]: 19.8 mm; Time [26]: 62.21 min; Time [27]: 72.67 min; Time [29]: 54.56 min |
| Cn1c(NN)nc(-c2ccccc2F)c(C#N)c1=O | 13.5 | 15.3 | 19.6 | 9.85 | 51.34 | 50 (≈ 193 µM) | 49 (≈ 189 µM) | 13.1 | 17 | 22.2 | 21.6 | 68.45 | 60 (≈ 231 µM) | 17.3 | 11.1 | 11.8 | 48.77 | 42.1 | 15.7 | 13.6 | zone of inhibition at 100 µg/mL [6]: 15.4 mm; zone of inhibition at 50 µg/mL [8]: 13.8 mm; zone of inhibition at 25 µg/mL [10]: 9 mm; IC50 [22]: 43 µg/mL (≈ 166 µM); zone of inhibition at 50 µg/mL [23]: 14 mm; zone of inhibition at 100 µg/mL [25]: 19.2 mm; Time [26]: 61.02 min; Time [27]: 65.43 min; Time [29]: 54.93 min |
| CSc1nc(-c2cccs2)c(C#N)c(=O)n1C | 6.29 | 8.78 | 22.6 | 5.86 | 38.48 | 71 (≈ 270 µM) | 72 (≈ 273 µM) | 10.4 | 13.8 | 11.1 | 18.5 | 45.24 | 87 (≈ 330 µM) | 8.92 | 13 | 10.6 | 33.35 | 62.1 | 12.9 | 6.29 | IC50 [22]: 83 µg/mL (≈ 315 µM); zone of inhibition at 50 µg/mL [23]: 15.6 mm; zone of inhibition at 100 µg/mL [25]: 21.8 mm; Time [26]: 42.34 min; Time [27]: 47.82 min; Time [29]: 39.78 min |
| CSc1nc(-c2ccco2)c(C#N)c(=O)n1C | 6.12 | 7.82 | 23.5 | 5.74 | 36.59 | 68 (≈ 275 µM) | 79 (≈ 319 µM) | 11.1 | 16.8 | 12.6 | 15.6 | 60.18 | 108 (≈ 437 µM) | 9.12 | 12.3 | 13 | 32.55 | 57.2 | 12.2 | 7.06 | IC50 [22]: 90 µg/mL (≈ 364 µM); zone of inhibition at 50 µg/mL [23]: 15.9 mm; zone of inhibition at 100 µg/mL [25]: 18.4 mm; Time [26]: 53.98 min; Time [27]: 55.49 min; Time [29]: 42.68 min |
| CN[C@@H]1[C@H](O[C@H]2[C@H](O[C@H]3[C@H](O)[C@@H](O)[C@H](N=C(N)N)[C@@H](O)[C@@H]3N=C(N)N)O[C@@H](C)[C@]2(O)C=O)O[C@@H](CO)[C@H](O)[C@H]1O [STREPTOMYCIN] | 21.1 | 28.7 | – | 15.8 | – | – | – | 15.1 | – | 29.5 | 31.8 | – | – | 22.4 | – | – | – | – | 20.2 | 15.4 | zone of inhibition at 100 µg/mL [6]: 30.3 mm; zone of inhibition at 50 µg/mL [8]: 18.7 mm; zone of inhibition at 25 µg/mL [10]: 13.4 mm |
| CSc1nc(-c2ccc(N(C)C)cc2)c(C#N)c(=O)n1C | – | – | 19.7 | – | 44.52 | 78 (≈ 260 µM) | 84 (≈ 280 µM) | 10.3 | 14.4 | 9.38 | 20.3 | 47.57 | 93 (≈ 310 µM) | 8.25 | 11.1 | 11.8 | 40.22 | 19.3 | 13.9 | 6.38 | zone of inhibition at 100 µg/mL [6]: 10.6 mm; zone of inhibition at 50 µg/mL [8]: 8.52 mm; zone of inhibition at 25 µg/mL [10]: 6.06 mm; IC50 [22]: 98 µg/mL (≈ 326 µM); zone of inhibition at 50 µg/mL [23]: 14.5 mm; zone of inhibition at 100 µg/mL [25]: 17.9 mm; Time [26]: 54.1 min; Time [27]: 55.59 min; Time [29]: 35.25 min |
